Experimental data from different studies.
Each line is one published result; the experiments were not run side by side.
Read-out: cell growth or viability

CN(C)CCNC(=O)c1ccc(-c2nc3ccc4[nH]ncc4c3c3c2CCCCC3)c(F)c1
GI50 (MV4-11; resazurin; 72 h): 11 nM

OCc1ccc(-c2nn(Cc3ccccc3)c3ccc(F)cc23)o1
IC50 (RBE; ATP luminescence): 977 nM

CN(C)CCN(C)C(=O)c1ccc(-c2nc3ccc4[nH]ncc4c3c3c2CC(F)(F)CC3)cc1
GI50 (MV4-11; resazurin; 72 h): 748 nM

CC(C)(C)[C@H](N)C(=O)Nc1ccccc1/N=c1\cc(-c2ccc3c(c2)OCO3)oc2ccccc12
inhibition (MDA-MB-468; CCK-8; 1 µM): -1.02%

OCc1ccc(-c2ccn(Cc3ccccc3)n2)o1
inhibition (RBE; ATP luminescence; 46 µM, 72 h): 47%

O=C(Nc1ccccc1/N=c1\cc(-c2ccc3c(c2)OCCO3)oc2cc(F)ccc12)N1CCOCC1
inhibition (MDA-MB-468; CCK-8; 1 µM): -2.71%

O=C(/C=C/c1cccc(C(=O)NO)c1)NO
viability (HBL1; ATP luminescence; 0.1 µM, 5 days): 119%

NCCC(=O)Nc1ccccc1/N=c1\cc(-c2ccc3nc(N)oc3c2)oc2ccc(O)cc12
inhibition (MDA-MB-468; CCK-8; 1 µM): 40.2%

CN(C)CCN(C)C(=O)c1ccc(-c2nc3ccc4[nH]ncc4c3c3c2CCCCC3)cc1
GI50 (MV4-11; resazurin; 72 h): 383 nM

Cc1ccccc1Cn1nc(-c2ccc(CO)o2)c2ccccc21
inhibition (RBE; ATP luminescence; 46 µM, 72 h): 61%

CC(=O)OC[C@H]1O[C@@H](n2cnc(N)nc2=O)[C@H](OC(C)=O)[C@@H]1OC(C)=O
viability (HBL1; ATP luminescence; 1 µM, 5 days): 94.3%

CN(C)CCNC(=O)c1ccc(-c2nc3ccc4[nH]ncc4c3c3c2CCCCC3)cn1
GI50 (MV4-11; resazurin; 72 h): 146 nM

OCC1CCC(c2nn(Cc3ccccc3)c3ccccc23)O1 (centres unmarked)
inhibition (RBE; ATP luminescence; 46 µM, 72 h): 13%

NCC(=O)Nc1ccccc1/N=c1\cc(-c2ccc3c(c2)OCCO3)oc2ccccc12
inhibition (MDA-MB-468; CCK-8; 1 µM): 4.61%

O=C(NCCN1CCCCC1)c1ccc(-c2nc3ccc4[nH]ncc4c3c3c2CCCC3)cc1
GI50 (MV4-11; resazurin; 72 h): 1700 nM

CCN(Cc1ccc(F)cc1)c1ccc(CO)c(Cl)c1
inhibition (RBE; ATP luminescence; 46 µM, 72 h): 53%

CS(=O)(=O)NCCC(=O)Nc1ccccc1/N=c1\cc(-c2ccc3nc(N)oc3c2)oc2ccccc12
inhibition (MDA-MB-468; CCK-8; 1 µM): 3.19%

O=C(NCCc1ccccn1)c1ccc(-c2nc3ccc4[nH]ncc4c3c3c2CCCC3)cc1
GI50 (MV4-11; resazurin; 72 h): 1000 nM

OCc1ccc(-c2nn(Cc3ccccn3)c3cccnc23)o1
inhibition (RBE; ATP luminescence; 46 µM, 72 h): 76%

NCC(=O)Nc1ccccc1/N=c1\cc(-c2ccc3c(c2)OCO3)oc2c([N+](=O)[O-])cccc12
inhibition (MDA-MB-468; CCK-8; 1 µM): 5.28%
